Screening data as filed in PubChem BioAssay.
A selection: hits, their analogues and other compounds. The true share with any hit is near 5.8%.
Pf Dd2 growth – P. falciparum Dd2 growth inhibitors, primary screen, SYBR Green fluorescence, single dose replicates. activity change, % at 10 µM. AID 1159554, 2015. hit rate 2.3% among 94,000. 72 h; active compounds read low; in the data active = activity change below about -80%
IDH1 mut inh – inhibitors of IDH1 R132H reductase, primary screen, biochemical, plate reader, single point | hit rate 0.18% among 70,000 | Isocitrate dehydrogenase [NADP] cytoplasmic (Homo sapiens), O75874 | inhibition, % at 10 µM | diaphorase/resazurin fluorescence, 60 min; in the data active = inhibition above about 34%;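 note: 0% = DMSO and 100% = no enzyme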
KDM4C inh – inhibitors of GASC-1 (KDM4C) histone demethylase, primary screen, biochemical, single concentration HTS | Lysine-specific demethylase 4C (Homo sapiens), Q9H3R0 | GST-KDM4C 2-372, H3K9me3 peptide, LANCE TR-FRET | inhibition, % at 12.5 µM | hit rate 0.15% among 96,000 | AID 720574, 2013;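 active = mean replicate inhibition above about 25%, with at least 55% of replicates also reaching it, limit read from the data, passing the limit was not always enough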
Target sequence (Q9H3R0 2-372 limits assumed): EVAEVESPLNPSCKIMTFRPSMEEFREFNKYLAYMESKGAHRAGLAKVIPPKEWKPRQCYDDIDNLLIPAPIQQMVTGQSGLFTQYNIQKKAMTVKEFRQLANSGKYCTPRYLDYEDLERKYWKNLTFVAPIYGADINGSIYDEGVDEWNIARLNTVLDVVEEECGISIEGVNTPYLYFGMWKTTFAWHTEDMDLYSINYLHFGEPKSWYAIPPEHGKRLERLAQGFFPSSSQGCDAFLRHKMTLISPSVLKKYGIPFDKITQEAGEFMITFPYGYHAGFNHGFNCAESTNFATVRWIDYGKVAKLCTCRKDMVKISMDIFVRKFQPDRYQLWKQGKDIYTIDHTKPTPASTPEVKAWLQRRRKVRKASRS
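Test system – GST-tagged GASC-1 (JMJD2C) catalytic fragment, aa 2-372 · Medium – HEPES buffer, pH 7.5, plus ascorbate · Reagent – H3K9me3 peptide with Fe(II)/2OG · Compound – one test concentration per compound · Timing – 30 min reaction, 60 min detection, RT · Technique – TR-FRET with Eu antibody and ULight streptavidin, EDTA stop · Read-out basis – inhibition from TR-FRET ratio decrease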
T cruzi growth – T. cruzi intracellular proliferation inhibitors, primary screen, cell-based, beta-gal Tulahuen parasites, NIH3T3 host, luminescence | T. cruzi beta-gal in NIH3T3, GalScreen luminescence, 90 h | inhibition, % at 8.34 µM | hit rate 5.9% among 77,000 | AID 624255, 2012;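 active = mean inhibition above about 93%, with at least 55% of replicates each passing it, limit read from the data, passing the limit was not always enough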
Starred values were filed as active, the others as inactive; ? = inconclusive; nt = not tested or not shown; ! = repeats disagree.

SMILES | Pf Dd2 growth | IDH1 mut inh | KDM4C inh | T cruzi growth
O=C(CSc1nnc(-c2ccccc2)n1-c1ccccc1)Nc1ccc(C(F)(F)F)cc1 | nt | 1.2 | nt | nt
C[C@@H]1CCCCO[C@H](CN(C)Cc2ccc(C(F)(F)F)cc2)[C@H](C)CN([C@@H](C)CO)C(=O)c2cc(NC(=O)c3ccccc3)ccc2O1 | -84.7* | nt | -1.8 | 66.6
C[C@H](CO)N1C[C@H](C)[C@@H](CN(C)Cc2ccc(C(F)(F)F)cc2)OCCCC[C@H](C)Oc2ccc(NC(=O)CCCN(C)C)cc2C1=O | -77.1 | nt | 2.4 | 2.0
CN(C)C(=O)C[C@@H]1C[C@H]2c3cc(NC(=O)C4CCC4)ccc3O[C@H]2[C@H](CO)O1 | 2.5 | 51.6* | 35.8* | -12.8
Cc1ccc(S(=O)(=O)N(C)C[C@H]2OCCCC[C@H](C)Oc3ccc(NC(=O)NC4CCCCC4)cc3C(=O)N([C@H](C)CO)C[C@H]2C)cc1 | -82.7* | -10.2 | -0.6 | 85.4
O=C(c1ccc2c(c1)OCO2)N1C[C@@H]2N[C@H](C1)C2c1ccc(/C=C/c2ccccc2)cc1 (stereo partly specified) | -89.5*! | nt | -0.1 | nt
C[C@@H]1CN([C@@H](C)CO)C(=O)c2cc(NC(=O)C3CCCCC3)ccc2O[C@@H](C)CCCCO[C@@H]1CN(C)C(=O)Nc1ccc2c(c1)OCO2 | -82.9* | nt | -1.4 | 43.9
C[C@@H]1CCCCO[C@@H](CN(C)C(=O)Nc2ccc(F)cc2)[C@H](C)CN([C@H](C)CO)C(=O)c2cc(NS(=O)(=O)c3cccs3)ccc2O1 | -85.9* | 8.7 | 0.1 | 82.6
Cc1ccc(N(C(C)C(=O)Nc2cc([N+](=O)[O-])ccc2C)S(C)(=O)=O)cc1 (stereo unspecified) | nt | 0.2 | nt | nt
C[C@@H]1CN([C@@H](C)CO)S(=O)(=O)c2ccc(C#CCN(C)C)cc2O[C@@H]1CN(C)C(=O)C1CCCCC1 | -10.8 | 2.5 | 3.2 | nt
COc1ccc(CN(C)C[C@@H]2OCCCC[C@@H](C)Oc3ccc(NC(=O)NC(C)C)cc3C(=O)N([C@H](C)CO)C[C@H]2C)cc1 | -1.6 | 67.7* | ? | 37.0
COC(=O)C(NC(=O)c1ccccc1)(c1c(C)[nH]n(-c2ccccc2)c1=O)C(F)(F)F (stereo unspecified) | nt | -0.2 | nt | nt
CC(C)CC#Cc1cnc2c(c1)C(=O)N([C@H](C)CO)C[C@@H](C)[C@@H](CN(C)Cc1ccc(F)cc1)O2 | -34.3 | -0.5 | -2.4 | 86.1
Cc1ccc(S(=O)(=O)N(C)C[C@@H]2OCCCC[C@H](C)Oc3ccc(NS(=O)(=O)c4ccccc4)cc3C(=O)N([C@@H](C)CO)C[C@@H]2C)cc1 | -54.2 | 1.1 | -1.7 | 109.9*
CCC(=O)N1CC2(C1)CN(Cc1ccccc1Cl)[C@H](CO)c1[nH]c3cc(OC)ccc3c12 | -85.0* | nt | -0.3 | nt
C[C@@H]1CN([C@@H](C)CO)C(=O)c2cccc(NC(=O)Nc3ccccc3)c2O[C@@H]1CN(C)Cc1ccc(C(=O)Nc2ccccc2N)cc1 | -93.8* | nt | 1.0 | 69.3
CCCC(=O)N1CC2(C1)CN(Cc1ccc(Cl)cc1)[C@@H](CO)c1[nH]c3cc(OC)ccc3c12 | -91.6* | nt | -0.5 | nt
O=C(Nc1ccc(F)cc1)N1CCCCN2[C@H](CO)[C@@H](c3ccc(C#Cc4ccccc4)cc3)[C@@H]2C1 | -30.1 | nt | -3.1 | 73.1
Cc1cccc(OCCCC(=O)Nc2ccccc2[N+](=O)[O-])c1C | nt | -1.0 | nt | nt
C[C@@H]1CCCCO[C@H](CN(C)C(=O)Nc2ccc(F)cc2)[C@@H](C)CN([C@@H](C)CO)C(=O)c2cc(NC(=O)C3CCCCC3)ccc2O1 | -86.4* | nt | -0.2 | 65.8
CCn1c(SCC(=O)NC(C)(C)C)nnc1-c1cccc([N+](=O)[O-])c1 | nt | 0.1 | nt | nt
COc1ccc(-c2ccc3c(c2)[C@H]2[C@H](CCN2C(=O)Cc2ccncc2)[C@H](CO)N3)cc1 | -70.1 | nt | 0.8 | 54.5
C[C@@H]1CN([C@@H](C)CO)C(=O)Cc2cc(N(C)C)ccc2O[C@@H]1CN(C)Cc1ccc(C(F)(F)F)cc1 | 10.1 | 1.8 | 0.0 | 48.6
COc1ccc(C#Cc2ccc([C@H]3[C@@H](CO)N4CCCCN(C(=O)Nc5ccc(F)cc5)C[C@H]34)cc2)cc1 | -66.4 | nt | -2.7 | 87.6
Cc1ccc(OCC(O)CNc2ccc(Br)c(C(F)(F)F)c2)cc1C (stereo unspecified) | nt | 0.9 | nt | nt
SMILES | Pf Dd2 growth | IDH1 mut inh | KDM4C inh | T cruzi growth
C[C@@H]1CN([C@H](C)CO)C(=O)c2cc(NC(=O)C3CCCCC3)ccc2O[C@@H](C)CCCCO[C@@H]1CN(C)S(=O)(=O)c1ccc(F)cc1 | -82.4* | 0.7 | 0.9 | 79.3
CC(=O)c1ccc(NC(=O)CSc2nnc3c4ccccc4n(C)c3n2)cc1 | nt | 0.1 | nt | nt
Cc1ccc(S(=O)(=O)N(C)C[C@@H]2OCCCC[C@H](C)Oc3ccc(NC(=O)Nc4ccc(F)cc4)cc3C(=O)N([C@@H](C)CO)C[C@@H]2C)cc1 | -82.7* | -1.3 | -0.4 | nt
CC(C)C#Cc1ccc2c(c1)O[C@H](CN(C)Cc1ccncc1)[C@@H](C)CN([C@@H](C)CO)S2(=O)=O | -65.3 | 4.6 | -0.2 | 117.1*
C[C@H](CO)N1C[C@H](C)[C@H](CN(C)C(=O)Nc2ccc(F)cc2)Oc2ncc(Br)cc2C1=O | 48.5 | 33.7*! | 3.5 | -172.6
O=C(Nc1ccc(C(F)(F)F)cc1)N1C[C@@H]2N[C@H](C1)C2c1ccc(-c2cccc(F)c2)cc1 (stereo partly specified) | -83.5*! | nt | 1.7 | nt
COc1ccc(-c2ccc(C3[C@@H]4CN(Cc5cc(OC)cc(OC)c5)C[C@H]3N4)cc2)cc1 (stereo partly specified) | -87.5*! | nt | 1.3 | nt
COc1ccc(-c2nc(SCC(=O)Nc3cccc(F)c3)n[nH]2)cc1 | nt | -0.2 | nt | nt
Cc1cc(C(=O)Nc2cccc3c2O[C@@H](CN(C)Cc2ccc(C(=O)O)cc2)[C@@H](C)CN([C@@H](C)CO)C3=O)n(C)n1 | -7.4 | -1.1 | -0.6 | nt
Cc1nc(SCC(=O)Nc2ccccc2[N+](=O)[O-])c2c(C)c(C)sc2n1 | nt | 0.1 | nt | nt
O=C(CN1C(=O)C2C3C=CC(C4CC34)C2C1=O)Nc1ccc(Oc2ccc(Br)cc2)cc1 (stereo unspecified) | nt | 0.3 | nt | nt
CCCN(C)C[C@H]1OCCCC[C@H](C)Oc2ccc(NS(=O)(=O)c3ccc(OC)cc3)cc2C(=O)N([C@H](C)CO)C[C@H]1C | -86.3* | 0.3 | 1.3 | 81.6
C[C@H](CO)N1C[C@H](C)[C@@H](CN(C)S(=O)(=O)c2ccc(Cl)cc2)OCCCC[C@H](C)Oc2ccc(NS(=O)(=O)c3ccccc3)cc2C1=O | -67.0 | nt | 0.3 | nt
OC[C@@H]1[C@H](c2ccc(C3=CCCCC3)cc2)[C@@H](CNC2CCCC2)N1CC1CC1 | -91.5* | nt | 3.7 | nt
CCN(CC(=O)Nc1ccccc1OC)S(=O)(=O)c1ccc2ccccc2c1 | nt | -0.4 | nt | nt
C[C@@H]1CCCCO[C@H](CN(C)CC2CC2)[C@H](C)CN([C@H](C)CO)C(=O)c2cc(NC(=O)c3ccccc3)ccc2O1 | -81.1* | nt | 0.3 | 15.0
